Laboratory results: ChEMBL document CHEMBL4014345, “Development of Selective Clk1 and -4 Inhibitors for Cellular Depletion of Cancer-Relevant Proteins” (J Med Chem, 2017)
Calls of active or inactive are those of the source. The calls are words filed in the database; no cut-off is given here.

Columns and labels:
[1] = target: Serine/threonine-protein kinase haspin (Homo sapiens) (UniProt Q8TF76); assay: Inhibition of MBP-Haspin (unknown origin) at 1 uM after 10 mins by TR-FRET assay
Outline: (§1)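 Tested in a commercial kinase profiling panel at an ATP concentration of 100 μM. Data are the mean of duplicates that differed by less than 7%.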

THP-1 = assay: Cytotoxicity against human THP1 cells assessed as growth inhibition after 5 days by MTT assay; assay type: functional; settings: THP-1, 120 h
Outline: (§2)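 They were seeded at 5000 cells per well onto compound or DMSO (0.2% final). Plates were kept 5 days at 37 °C in 5% CO2 with no medium change, then read by MTT.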

[2] = target: Dual specificity tyrosine-phosphorylation-regulated kinase 1B (Homo sapiens, UniProt Q9Y463); assay: Inhibition of full length recombinant GST-tagged human DYRK1B expressed in baculovirus using KKISGRLSPIMTEQ-NH2 as substrate at 1 uM after 15 mins
[3] = target: Dual specificity tyrosine-phosphorylation-regulated kinase 3 (Homo sapiens) (UniProt O43781); assay: Inhibition of DYRK3 (unknown origin) using KKISGRLSPIMTEQ-NH2 as substrate at 1 uM after 15 mins in presence of [gamma-32P]-ATP
T-24 [4] = assay: Cytotoxicity against human T24 cells assessed as growth inhibition after 5 days by MTT assay; assay type: functional; settings: T-24, 120 h; outline: as §2
[5] = target: T1, Dual specificity protein kinase CLK1/CLK4 (Homo sapiens, UniProt Q9HAZ1+P49759); assay: Inhibition of CLK1/4 in human HepG2 cells assessed as down regulation of HDAC1 expression at 20 uM after 3 days by Western blot analysis relative to control; assay type: cell-based
Outline: (§3)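 HepG2 cells were grown in DMEM to 70% confluency, then the medium was replaced with compound diluted in DMEM. After 3 days, total protein was immunoblotted with monoclonal antibodies including HDAC1 and p70S6K.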

MDA-MB-231 [6] = assay: Cytotoxicity against human MDA-MB-231 cells assessed as growth inhibition after 5 days by MTT assay; assay type: functional; settings: MDA-MB-231, 120 h; outline: as §2
Homo sapiens = species: Homo sapiens; assay: Inhibition of recombinant human casein kinase 2 using RRREDEESDDEE as substrate at 1 uM after 30 mins in presence of [gamma-32P]-ATP by scintillation counting method
[7] = target: T1, Dual specificity protein kinase CLK1/CLK4; assay: Inhibition of CLK1/4 in human MDA-MB-231 cells assessed as down regulation of EGFR expression at 10 uM after 3 days by Western blot analysis relative to control; assay type: cell-based
Outline: (§4)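 T24 or MDA-MB-231 cells were grown in DMEM to 70% confluency. The medium was replaced with compound diluted in DMEM, and cells were kept 3 days. Total protein was immunoblotted with monoclonal antibodies in 3% BSA/PBS against EGFR, p70S6K α, PARP-1, ERK2, HDAC1, CD44, PCNA and GRP94.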

[8] = target: T1, Dual specificity protein kinase CLK1/CLK4; assay: Inhibition of CLK1/4 in human HepG2 cells assessed as down regulation of S6 kinase expression at 20 uM after 3 days by Western blot analysis relative to control; assay type: cell-based; outline: as §3
[9] = target: Myosin light chain kinase 2, skeletal/cardiac muscle (Homo sapiens) (UniProt Q9H1R3); assay: Inhibition of MLCK2 (unknown origin) at 1 uM after 15 mins; outline: as §1
T-24 [10] = assay: Down regulation of GRP94 expression in human T24 cells at 1.25 to 10 uM after 3 days by Western blot analysis; assay type: functional, cell-based; outline: as §4
[11] = target: T2, Dual specificity tyrosine-phosphorylation-regulated kinase 1A (Homo sapiens, UniProt Q13627); assay: Inhibition of N-terminal His6-tagged recombinant human Dyrk1A expressed in Escherichia coli BL21 (DE3) using KKISGRLSPIMTEQ-NH2 as substrate after 15 mins in presence of [gamma-32]-ATP
[12] = target: T1, Dual specificity protein kinase CLK1/CLK4; assay: Inhibition of CLK1/4 in human MDA-MB-231 cells assessed as down regulation of EGFR expression after 3 days by Western blot analysis; assay type: cell-based; outline: as §4
[13] = target: Dual specificity protein kinase CLK1 (Homo sapiens, UniProt P49759); assay: Inhibition of recombinant human GST-tagged Clk1 expressed in Escherichia coli using RS repeat substrate peptide after 15 mins in presence of [gamma-32]-ATP
MDA-MB-231 [14] = assay: Down regulation of GRP94 expression in human MDA-MB-231 cells at 2.5 to 20 uM after 3 days by Western blot analysis; assay type: functional, cell-based; outline: as §4
[15] = target: T1, Dual specificity protein kinase CLK1/CLK4; assay: Inhibition of CLK1/4 in human MDA-MB-231 cells assessed as down regulation of S6 kinase expression after 3 days by Western blot analysis; assay type: cell-based; outline: as §4
[16] = target: Dual specificity protein kinase CLK4 (Mus musculus, UniProt O35493); assay: Inhibition of recombinant GST-tagged mouse CLK4 using GRSRSRSRSRSR as substrate after 30 mins in presence of [gamma-32P]-ATP by scintillation counting method
[17] = target: T1, Dual specificity protein kinase CLK1/CLK4; assay: Inhibition of CLK1/4 in human T24 cells assessed as down regulation of HDAC1 expression after 3 days by Western blot analysis; assay type: cell-based; outline: as §4
[18] = target: T1, Dual specificity protein kinase CLK1/CLK4; assay: Inhibition of CLK1/4 in human MDA-MB-231 cells assessed as down regulation of S6 kinase expression at 2.5 uM after 3 days by Western blot analysis relative to control; assay type: cell-based; outline: as §4
[19] = target: Dual specificity tyrosine-phosphorylation-regulated kinase 4 (Homo sapiens) (UniProt Q9NR20); assay: Inhibition of DYRK4 (unknown origin) using KKISGRLSPIMTEQ-NH2 as substrate at 1 uM after 15 mins in presence of [gamma-32P]-ATP
[20] = target: T2, Dual specificity tyrosine-phosphorylation-regulated kinase 1A; assay: Inhibition of N-terminal His6-tagged recombinant human Dyrk1A expressed in Escherichia coli BL21 (DE3) using KKISGRLSPIMTEQ-NH2 as substrate at 1 uM after 15 mins in presence of [gamma-32]-ATP; settings: 0.25 h
[21] = Cytotoxicity against HEK293 cells assessed as growth inhibition; assay type: cell-based; settings: human
Outline: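 Cytotoxicity was tested in proliferating HEK293 cells with GI50 as the read-out. Data are the mean of at least two independent experiments.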

[22] = target: SRSF protein kinase 2 (Homo sapiens) (UniProt P78362); assay: Inhibition of SRPK2 (unknown origin) at 1 uM; outline: as §1
Chain of SRSF protein kinase 2 (Homo sapiens) (P78362 whole entry, looked up): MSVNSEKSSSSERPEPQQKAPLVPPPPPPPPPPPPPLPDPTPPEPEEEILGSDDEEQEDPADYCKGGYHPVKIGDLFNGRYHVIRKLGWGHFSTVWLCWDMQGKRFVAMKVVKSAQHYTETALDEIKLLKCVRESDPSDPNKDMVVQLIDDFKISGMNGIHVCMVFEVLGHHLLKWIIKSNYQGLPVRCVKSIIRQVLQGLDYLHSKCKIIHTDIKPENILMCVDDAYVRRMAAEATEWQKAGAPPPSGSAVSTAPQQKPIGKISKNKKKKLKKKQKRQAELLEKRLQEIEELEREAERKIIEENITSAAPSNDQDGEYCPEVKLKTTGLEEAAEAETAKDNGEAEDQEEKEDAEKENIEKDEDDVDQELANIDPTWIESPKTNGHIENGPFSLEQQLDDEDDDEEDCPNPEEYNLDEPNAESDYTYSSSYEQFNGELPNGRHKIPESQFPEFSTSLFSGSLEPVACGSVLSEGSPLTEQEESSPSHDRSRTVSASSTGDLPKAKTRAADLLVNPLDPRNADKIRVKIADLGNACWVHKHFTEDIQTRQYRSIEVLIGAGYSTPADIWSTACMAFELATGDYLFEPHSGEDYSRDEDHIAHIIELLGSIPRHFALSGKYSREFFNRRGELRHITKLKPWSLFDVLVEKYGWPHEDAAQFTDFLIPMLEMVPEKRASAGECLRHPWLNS

Chain of Serine/threonine-protein kinase haspin (Homo sapiens) (Q8TF76 whole entry): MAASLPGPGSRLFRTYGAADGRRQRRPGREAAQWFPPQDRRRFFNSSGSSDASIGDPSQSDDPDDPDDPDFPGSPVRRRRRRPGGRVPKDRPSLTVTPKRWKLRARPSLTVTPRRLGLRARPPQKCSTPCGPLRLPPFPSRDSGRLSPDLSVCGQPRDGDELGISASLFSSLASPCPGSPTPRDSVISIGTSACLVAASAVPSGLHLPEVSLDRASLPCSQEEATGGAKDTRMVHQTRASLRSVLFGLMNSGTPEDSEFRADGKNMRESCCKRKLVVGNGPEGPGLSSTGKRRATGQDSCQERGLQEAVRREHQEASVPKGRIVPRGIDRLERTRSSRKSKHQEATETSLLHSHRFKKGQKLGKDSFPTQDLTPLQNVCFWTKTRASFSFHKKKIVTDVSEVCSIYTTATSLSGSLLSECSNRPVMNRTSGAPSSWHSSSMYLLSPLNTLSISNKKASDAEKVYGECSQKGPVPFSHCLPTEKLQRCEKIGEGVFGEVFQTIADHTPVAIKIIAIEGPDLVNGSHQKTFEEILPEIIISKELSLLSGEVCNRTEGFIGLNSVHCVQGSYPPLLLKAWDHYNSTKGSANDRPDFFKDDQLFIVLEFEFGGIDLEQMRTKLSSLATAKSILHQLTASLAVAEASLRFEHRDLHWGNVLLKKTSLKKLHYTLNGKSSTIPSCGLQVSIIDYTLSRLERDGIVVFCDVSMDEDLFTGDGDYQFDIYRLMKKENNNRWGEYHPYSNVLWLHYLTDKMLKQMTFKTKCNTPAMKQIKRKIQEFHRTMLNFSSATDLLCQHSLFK
Chain of Dual specificity protein kinase CLK4 (O35493 whole entry): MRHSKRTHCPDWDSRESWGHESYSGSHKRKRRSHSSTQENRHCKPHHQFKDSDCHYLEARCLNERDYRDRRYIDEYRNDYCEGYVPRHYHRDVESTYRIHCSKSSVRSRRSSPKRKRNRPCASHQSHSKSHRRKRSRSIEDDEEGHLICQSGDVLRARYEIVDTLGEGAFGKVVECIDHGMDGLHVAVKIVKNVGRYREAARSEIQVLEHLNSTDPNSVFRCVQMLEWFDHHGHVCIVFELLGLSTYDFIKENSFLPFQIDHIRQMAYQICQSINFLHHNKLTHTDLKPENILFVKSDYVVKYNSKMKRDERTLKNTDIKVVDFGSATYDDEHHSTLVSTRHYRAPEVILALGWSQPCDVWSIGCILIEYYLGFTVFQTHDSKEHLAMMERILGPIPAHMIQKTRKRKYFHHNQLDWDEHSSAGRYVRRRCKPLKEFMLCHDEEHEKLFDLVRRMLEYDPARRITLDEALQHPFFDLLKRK
Chain of Dual specificity tyrosine-phosphorylation-regulated kinase 4 (Homo sapiens) (Q9NR20 whole entry): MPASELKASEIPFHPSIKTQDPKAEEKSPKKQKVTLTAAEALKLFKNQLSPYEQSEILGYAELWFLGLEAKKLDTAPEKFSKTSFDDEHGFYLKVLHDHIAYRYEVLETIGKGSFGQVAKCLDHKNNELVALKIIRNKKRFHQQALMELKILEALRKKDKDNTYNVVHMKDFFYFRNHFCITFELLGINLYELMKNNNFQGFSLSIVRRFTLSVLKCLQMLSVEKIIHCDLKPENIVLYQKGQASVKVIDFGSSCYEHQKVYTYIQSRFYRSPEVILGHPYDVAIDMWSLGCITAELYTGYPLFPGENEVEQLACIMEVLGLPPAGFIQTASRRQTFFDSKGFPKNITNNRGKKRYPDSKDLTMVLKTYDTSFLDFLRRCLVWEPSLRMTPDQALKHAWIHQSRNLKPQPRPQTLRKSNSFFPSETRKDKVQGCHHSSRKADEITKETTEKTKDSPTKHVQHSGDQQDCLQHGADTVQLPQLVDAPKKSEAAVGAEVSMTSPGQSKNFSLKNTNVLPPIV
Chain of Myosin light chain kinase 2, skeletal/cardiac muscle (Homo sapiens) (Q9H1R3 whole entry): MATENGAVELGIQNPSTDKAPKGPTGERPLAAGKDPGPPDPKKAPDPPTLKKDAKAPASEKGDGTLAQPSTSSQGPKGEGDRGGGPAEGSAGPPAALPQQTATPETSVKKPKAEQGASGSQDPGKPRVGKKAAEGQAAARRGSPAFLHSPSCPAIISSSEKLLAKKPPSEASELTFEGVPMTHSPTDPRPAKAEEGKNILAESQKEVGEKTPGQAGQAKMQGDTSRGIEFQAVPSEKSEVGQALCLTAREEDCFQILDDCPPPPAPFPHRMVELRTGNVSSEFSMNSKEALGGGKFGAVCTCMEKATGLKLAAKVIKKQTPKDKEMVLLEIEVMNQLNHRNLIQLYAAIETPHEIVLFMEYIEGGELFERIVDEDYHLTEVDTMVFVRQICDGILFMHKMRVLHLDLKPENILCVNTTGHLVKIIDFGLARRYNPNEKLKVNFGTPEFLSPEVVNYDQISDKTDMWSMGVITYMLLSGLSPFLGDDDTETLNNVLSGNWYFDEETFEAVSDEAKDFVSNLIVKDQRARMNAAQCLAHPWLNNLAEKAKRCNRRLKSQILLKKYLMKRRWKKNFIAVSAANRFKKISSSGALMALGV
Chain of Dual specificity tyrosine-phosphorylation-regulated kinase 3 (Homo sapiens) (O43781 whole entry): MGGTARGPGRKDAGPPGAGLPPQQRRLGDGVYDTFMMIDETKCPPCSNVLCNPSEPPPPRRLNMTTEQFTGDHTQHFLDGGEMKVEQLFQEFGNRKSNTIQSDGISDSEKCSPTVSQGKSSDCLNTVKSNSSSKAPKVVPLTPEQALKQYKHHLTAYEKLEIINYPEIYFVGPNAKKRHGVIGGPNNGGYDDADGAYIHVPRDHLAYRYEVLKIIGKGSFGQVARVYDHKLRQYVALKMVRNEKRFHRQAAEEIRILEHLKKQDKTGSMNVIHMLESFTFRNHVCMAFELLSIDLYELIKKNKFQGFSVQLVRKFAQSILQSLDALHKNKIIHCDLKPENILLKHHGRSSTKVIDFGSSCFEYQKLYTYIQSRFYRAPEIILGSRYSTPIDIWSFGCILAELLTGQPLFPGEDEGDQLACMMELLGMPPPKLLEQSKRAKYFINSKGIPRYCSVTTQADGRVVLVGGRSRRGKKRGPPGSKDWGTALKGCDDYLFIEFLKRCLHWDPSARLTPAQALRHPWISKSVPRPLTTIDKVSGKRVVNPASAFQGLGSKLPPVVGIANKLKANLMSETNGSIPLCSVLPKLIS
Chain of Dual specificity tyrosine-phosphorylation-regulated kinase 1B (Q9Y463 whole entry, looked up): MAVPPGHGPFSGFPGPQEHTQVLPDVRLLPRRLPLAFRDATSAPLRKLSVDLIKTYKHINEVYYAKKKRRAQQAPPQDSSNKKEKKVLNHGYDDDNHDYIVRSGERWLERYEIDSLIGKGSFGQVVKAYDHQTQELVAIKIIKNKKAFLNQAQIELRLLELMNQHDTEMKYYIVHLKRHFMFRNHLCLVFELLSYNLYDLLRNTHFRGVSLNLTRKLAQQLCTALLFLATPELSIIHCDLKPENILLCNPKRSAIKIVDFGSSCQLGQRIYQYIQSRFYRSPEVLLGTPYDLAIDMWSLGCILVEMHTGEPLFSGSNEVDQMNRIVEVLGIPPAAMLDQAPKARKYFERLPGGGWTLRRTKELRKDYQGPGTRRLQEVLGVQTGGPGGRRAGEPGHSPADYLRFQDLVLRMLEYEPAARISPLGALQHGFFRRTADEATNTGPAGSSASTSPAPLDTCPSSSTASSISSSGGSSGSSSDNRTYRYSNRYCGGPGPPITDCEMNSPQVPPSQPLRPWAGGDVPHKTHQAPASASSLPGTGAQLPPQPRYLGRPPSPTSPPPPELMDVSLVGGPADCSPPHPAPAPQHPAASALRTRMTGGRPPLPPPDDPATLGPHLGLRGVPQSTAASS
Chain of Dual specificity protein kinase CLK1 (P49759 whole entry): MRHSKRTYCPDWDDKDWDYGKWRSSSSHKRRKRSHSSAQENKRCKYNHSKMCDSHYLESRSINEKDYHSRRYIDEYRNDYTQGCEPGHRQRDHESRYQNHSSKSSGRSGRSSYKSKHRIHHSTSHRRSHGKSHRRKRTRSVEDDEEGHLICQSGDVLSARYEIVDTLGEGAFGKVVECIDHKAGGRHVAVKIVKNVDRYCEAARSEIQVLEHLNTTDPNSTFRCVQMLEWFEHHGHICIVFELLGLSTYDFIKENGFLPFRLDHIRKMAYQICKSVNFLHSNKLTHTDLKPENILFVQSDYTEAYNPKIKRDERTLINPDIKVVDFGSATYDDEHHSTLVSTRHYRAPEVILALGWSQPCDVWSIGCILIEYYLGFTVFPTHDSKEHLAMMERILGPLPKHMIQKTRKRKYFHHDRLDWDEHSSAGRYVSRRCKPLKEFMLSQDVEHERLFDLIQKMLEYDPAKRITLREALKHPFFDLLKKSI

COc1ccc2sc(C(=O)N(C)Cc3cccc(F)c3)cc2c1
inhibition [1]: 12% | GI50 (THP-1): 27.2 µM | inhibition [2]: 77% | inhibition [3]: inactive | GI50 (T-24 [4]): 0.6 µM | inhibition [5]: 44% | GI50 (MDA-MB-231 [6]): 9.6 µM | inhibition (Homo sapiens): 1.4% | inhibition [7]: 54.1% | inhibition [8]: 44% | inhibition [9]: inactive | Activity (T-24 [10]): inactive | IC50 [11]: 0.34 µM | IC50 [12]: 4.2 µM | IC50 [13]: 0.0069 to 0.007 µM | Activity (MDA-MB-231 [14]): inactive | IC50 [15]: > 20 µM | IC50 [16]: 0.0023 µM | IC50 [17]: 9.5 µM | inhibition [17]: Dose-dependent effect | inhibition [18]: 12.1% | inhibition [19]: inactive | inhibition at 1 µM [20]: 72% | GI50 [21]: > 30 µM | inhibition [22]: 7%
